MPTP inh: blocks calcium-induced mitochondrial swelling | isolated mouse mitochondria, Ca2+ swelling absorbance, 30 min | AID 602449 | 360,000 compounds, 1.4% hits | inhibition, % at 10 µM;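 active = inhibition of 50% or more, scaled per plate between neutral and stimulator controls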;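 note: 0% = DMSO wells given calcium and 100% = 1 mM EGTA wells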
MC4R antag cAMP: human MC4R antagonism in cAMP assay; 360,000 compounds, 0.48% hits; inhibition, % at 6.5 µM; MC4R-expressing cells, MTII-stimulated cAMP, LANCE TR-FRET; P32245;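 active = inhibition above its plate's cutoff, the mean of tested wells on that plate plus 3 SD, cut at about 29% in these data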;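 note: 0% = Melanotan II alone and 100% = Melanotan II plus saturating MCL0020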
Target sequence (P32245 whole entry, looked up): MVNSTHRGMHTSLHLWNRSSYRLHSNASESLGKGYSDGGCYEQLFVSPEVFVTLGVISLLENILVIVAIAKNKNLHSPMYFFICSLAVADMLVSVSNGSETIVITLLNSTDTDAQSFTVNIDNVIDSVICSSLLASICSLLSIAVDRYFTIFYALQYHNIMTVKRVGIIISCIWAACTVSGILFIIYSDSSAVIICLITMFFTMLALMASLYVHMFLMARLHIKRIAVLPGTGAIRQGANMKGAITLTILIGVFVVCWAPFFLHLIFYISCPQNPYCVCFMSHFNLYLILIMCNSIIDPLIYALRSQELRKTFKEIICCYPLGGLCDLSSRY
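Test system: U2OS cells stably expressing human melanocortin 4 receptor (MC4R); also added: Melanotan II challenge; compound: 6.5 µM single dose; timing: 30-min compound preincubation, 1-h Melanotan II challenge, 1-h detection, room temperature; signal: Eu-cAMP/anti-cAMP TR-FRET, emission 671 nm; repeats: one well per compound, no replicates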
SMARCA2 activ: activators of SMARCA2 function; 370,000 compounds, 1% hits; activation, % at 9.1 µM; MG213 cells, MMTV-luciferase reporter, dexamethasone, overnight; in the data active = activation above about 7.8%;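 note: 0% = vehicle wells and 100% = reference activator wells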
ATG4B inh: ATG4B (human) cysteine protease inhibition; ATG4B cleavage of LC3-PLA2, NBD-HPC fluorescence, 1 h; inhibition, % at 8.33 µM; 340,000 compounds, 0.51% hits; in the data active = inhibition above about 40%
MC4R ag barr: human MC4R agonism via beta-arrestin | P32245 | U2OS MC4R beta-arrestin complementation, luminescence; percent of melanotan II response, DMSO zero | activation, % at 8.9 µM | 360,000 compounds, 0.98% hits;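 active = activation above a per-plate cutoff, the mean activation of sample wells on that plate plus 3 SD, cut at about 8% in these data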
MPTP counter: Rhodamine 123 counter-screen of mitochondrial pore hits. shares compounds with MPTP inh. inhibition, % at 10 µM. AID 624504. isolated mitochondria, membrane potential, Rhodamine 123 fluorescence. 5,000 compounds, 78% hits; in the data active = inhibition above about 22%;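 note: 0% = DMSO vehicle and 100% = positive control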
MPTP swell DR: MPTP inhibition, dose response swelling confirmation; shares compounds with MPTP inh; 780 compounds, 58% hits; isolated mitochondria swelling, absorbance; AID 651561; IC50, µM; in the data active = IC50 below about 20 µM
MPTP counter DR: counter-screen for mitochondrial permeability transition pore inhibitors, dose response; shares compounds with MPTP inh; isolated mitochondria counterscreen, fluorescence read-out; 780 compounds, 49% hits; IC50, µM; in the data active = IC50 below about 80 µM
Starred values were filed as active, the others as inactive; i = inactive; . = no result given; + = active, no number. This is a sample that favours compounds with a hit; in the whole collection about 4.1% have one here.

SMILES | MPTP inh | MC4R antag cAMP | SMARCA2 activ | ATG4B inh | MC4R ag barr | MPTP counter | others
CC(=O)C1=C(C)OC2=C(C(=O)CCC2)[C@@]12C(=O)N(C)c1ccccc12 | . | . | -2.3 | . | . | .
O=C(Cc1ccccc1)NC(Oc1ccccc1Cl)C(Cl)(Cl)Cl (stereo not drawn) | 2.7 | 2.4 | -1.8 | 10.8 | 1.0 | .
CC(C)NCC(O)c1ccc(C2CCCC2)cc1 (stereo not drawn) | 96.1* | 1.9 | 1.6 | -9.6 | 2.9 | -7.8 | MPTP swell DR=16.4*;MPTP counter DR=>80
CC(C)c1ccc(C(c2c(O)c3ccccc3oc2=O)c2c(O)c3ccccc3oc2=O)cc1 | 77.6* | 12.8 | -6.2 | . | 1.5 | 1.7 | MPTP swell DR=3.94*;MPTP counter DR=<2.5*
COc1cc(CCN)ccc1O | -0.6 | 2.6 | -4.3 | 3.0 | -0.6 | .
c1ccc2c(CN3CCCCC3)c[nH]c2c1 | 3.2 | 1.9 | -5.5 | 3.2 | -2.0 | .
O=c1oc2ccccc2c(O)c1C(c1ccc([N+](=O)[O-])cc1)c1c(O)c2ccccc2oc1=O | 41.5 | -7.7 | 2.6 | 15.6 | -1.3 | .
O=c1[nH]c2ccccc2n1C1CCN(CCCC(c2ccc(F)cc2)c2ccc(F)cc2)CC1 | 88.5* | -1.8 | -2.6 | -4.8 | 2.3 | -8.5
CCN1/C(=C/C=C/C2=[N+](CC)c3ccccc3C2(C)C)C(C)(C)c2ccccc21 | + | -15.8 | -14.7 | . | -2.6 | 91.7*
CCCCCSc1cc(OC)c(CCN)cc1OC | 96.7* | -15.5 | 4.2 | 2.1 | 5.3 | -19.9 | MPTP swell DR=3.44*;MPTP counter DR=77.3*
CC(C)CCP(=O)(O)O | . | . | -1.9 | . | . | .
OC1(c2ccc(Cl)cc2)CCN(Cc2c[nH]c3ccccc23)CC1 | 94.5* | 12.8 | -1.5 | -0.2 | 1.1 | -16.5 | MPTP swell DR=5.34*;MPTP counter DR=>80
NCCCN1CCN(c2ccccc2)CC1 | -0.8 | 15.1 | 0.1 | -8.6 | 0.1 | .
O=S(=O)(c1ccc(Cl)cc1)N1Cc2ccc(Br)cc2-n2nncc2C1 | . | . | -5.3 | . | . | .
O=C(O)CCl | . | . | -4.0 | . | . | .
COc1ccc(N2CCN(CCCN)CC2)cc1 | 69.9* | 1.7 | -0.5 | -8.8 | -0.7 | -3.9 | MPTP swell DR=i;MPTP counter DR=>80
CCCCCCCC(=O)NC(Oc1ccccc1[N+](=O)[O-])C(Cl)(Cl)Cl (stereo not drawn) | 70.3* | 1.9 | 0.9 | 4.9 | 3.4 | 58.9*
Cc1ccc(C[n+]2c(-c3ccc(C)cc3)cc(-c3ccc(C)cc3)cc2-c2ccc(C)cc2)cc1 | 92.7* | 2.2 | . | -6.4 | 55.7* | 115.9*
O=C(NCCN1CCC2(CC1)C(=O)NCN2c1ccccc1)c1ccc(F)cc1 | . | . | -3.2 | . | . | .
COC(=O)C1C(c2ccc(C)cc2)CC2CCC1N2C (stereo not drawn) | . | . | 3.5 | . | . | .
CN1C(=O)/C(=C\c2ccc(N3CCCCCC3)cc2)C(=O)NC1=S | 71.4* | 4.8 | -2.6 | -4.9 | -1.1 | -10.0 | MPTP swell DR=i;MPTP counter DR=57.3*
CCCCCCCSc1cc(OC)c(CCN(C)C)cc1OC | 103.2* | 1.2 | -0.9 | 12.7 | 3.0 | -13.1
C/C(CC(c1ccccc1)c1c(O)c2ccccc2oc1=O)=N\Nc1ccc([N+](=O)[O-])cc1[N+](=O)[O-] (stereo not drawn) | 89.6* | -5.7 | -0.5 | -6.4 | -0.8 | 77.3*
CC(C)NS(=O)(=O)c1ccc(OCC(=O)N2CCN(Cc3ccc4c(c3)OCO4)CC2)c(Cl)c1 | 53.9* | 11.1 | -2.5 | -7.1 | -0.6 | 32.4*
Cc1ccc(-c2cc(-c3ccc(C)cc3)[n+](-c3ccc(C(=O)O)cc3)c(-c3ccc(C)cc3)c2)cc1 | -0.4 | -0.3 | 1.3 | 0.9 | -1.5 | .
O=P(OCCCl)(OCCCl)OCCCl | . | . | 0.1 | . | . | .
COC1CC=C2CCN3CCC4=C(CC(=O)OC4)C23C1 (stereo not drawn) | . | . | -2.4 | . | . | .
Nc1c2c(nc3sc4c(c13)CCCC4)CCCC2 | 55.4* | -1.4 | 4.2 | 8.7 | -0.7 | 79.9*
CNc1ccc2oc(C[C@H]3O[C@@]4(CC[C@H]3C)O[C@H]([C@H](C)C(=O)c3ccc[nH]3)[C@H](C)C[C@H]4C)nc2c1C(=O)O | 95.8* | -55.2 | -7.6 | -4.8 | -6.7 | -22.8
O=C(CNC(=O)c1ccc(Cl)cc1)Nc1ccc(Br)cc1C(=O)c1ccccc1 | 50.2* | 1.9 | 1.5 | -1.1 | 6.3 | 66.6*

Screening results as filed in PubChem BioAssay.
